The source made the active and inactive calls. No cut-off for these calls is given here.
What was measured:
Cannabinoid receptor 1 [1] = molecular target: T1, Cannabinoid receptor 1 (Homo sapiens, UniProt P21554); test: biochemical; assay type: cell-based, HEK293
Cannabinoid receptor 1 [2] = molecular target: T1, Cannabinoid receptor 1; test: Functional activity at human CB1 receptor transfected in CHOK1 cells by [35SGTP]gammaS assay; assay type: cell-based, CHO-K1
Cannabinoid receptor 2 = Cannabinoid receptor 2 (Homo sapiens, UniProt P34972); test: Binding affinity to human CB2 receptor expressed in CHOK1 cells; assay type: cell-based, CHO-K1
Chain of Cannabinoid receptor 2 (P34972 whole entry): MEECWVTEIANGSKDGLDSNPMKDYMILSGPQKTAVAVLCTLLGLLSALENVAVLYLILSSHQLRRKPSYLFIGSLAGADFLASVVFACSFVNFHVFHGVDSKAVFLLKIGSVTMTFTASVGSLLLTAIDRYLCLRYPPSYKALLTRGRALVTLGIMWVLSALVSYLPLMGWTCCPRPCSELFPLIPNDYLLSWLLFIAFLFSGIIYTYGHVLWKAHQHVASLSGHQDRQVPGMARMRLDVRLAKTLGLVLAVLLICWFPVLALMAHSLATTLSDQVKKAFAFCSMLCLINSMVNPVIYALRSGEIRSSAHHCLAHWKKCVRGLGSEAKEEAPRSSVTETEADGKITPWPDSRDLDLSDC

[3] = Plasma clearance in Sprague-Dawley rat at 1 mg/kg, iv; assay type: ADME, organism-based; parameters: dose 1 mg/kg, route intravenous
In short: (§1)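 Male Sprague-Dawley rats, 1 mg/kg iv via jugular vein cannula, amorphous solid in 20% EtOH/80% CD or Transcutol P/CD depending on compound. Plasma levels by LC-MS/MS after protein precipitation.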

[4] = Half life in Beagle dog at 0.5 mg/kg, iv; assay type: ADME, organism-based, Canis lupus familiaris; parameters: dose 0.5 mg/kg, route intravenous; conditions: in vivo
In short: (§2)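 Male beagle dogs, 0.5 mg/kg iv. Vehicle: 6.7% EtOH/60% CD/33.3% PEG 400 or Transcutol P, depending on compound; amorphous solid used for iv. Plasma levels by LC-MS/MS after protein precipitation.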

Rattus norvegicus [5] = test: Anorectic activity assessed in a fasting-induced re-feeding model in Sprague-Dawley rat at 1 mg/kg, po relative to control; assay type: functional
In short: (§3)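 Male CD rats fasted overnight, dosed orally the next morning with suspension in 0.5% methylcellulose. Food returned 0.5 h after dosing; cumulative intake measured 1.5 h later, expressed as % change versus vehicle-treated controls.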

Rattus norvegicus [6] = test: Anorectic activity assessed in a fasting-induced re-feeding model in Sprague-Dawley rat at 10 mg/kg, po relative to control; assay type: functional
In short: as §3

Rattus norvegicus [7] = test: Anorectic activity assessed in a fasting-induced re-feeding model in Sprague-Dawley rat at 3 mg/kg, po relative to control; assay type: functional
In short: as §3

[8] = Volume of distribution in Sprague-Dawley rat at 1 mg/kg, iv; assay type: ADME, organism-based; parameters: dose 1 mg/kg, route intravenous; conditions: in vivo, read-out: Vdss
In short: as §1

[9] = Volume of distribution in Beagle dog at 0.5 mg/kg, iv; assay type: ADME, organism-based, Canis lupus familiaris; parameters: dose 0.5 mg/kg, route intravenous; conditions: in vivo, read-out: Vdss
In short: as §2

[10] = Bioavailability in Sprague-Dawley rat at 1 mg/kg, iv; assay type: ADME, organism-based; conditions: in vivo
In short: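 Male Sprague-Dawley rats: iv dosing 1 mg/kg via jugular cannula (20% EtOH/80% CD or Transcutol P/CD); oral dosing of crystalline solid in 0.5% methylcellulose. Plasma by LC-MS/MS after protein precipitation.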

[11] = Half life in Sprague-Dawley rat at 1 mg/kg, iv; assay type: ADME, organism-based; parameters: dose 1 mg/kg, route intravenous; conditions: in vivo
In short: as §1

Mus musculus = test: Ability to reverse CP-55940-stimulated responses in mice at 1 mg/kg, sc; assay type: functional, organism-based; parameters: dose 1 mg/kg
In short: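 Mouse challenge assay from the 'tetrad': reversal of CP-55940-stimulated analgesia and hypothermia, test agent given sc.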

[12] = Plasma clearance in Beagle dog at 0.5 mg/kg, iv; assay type: ADME, organism-based, Canis lupus familiaris; parameters: dose 0.5 mg/kg, route intravenous
In short: as §2

Rattus norvegicus [13] = test: Anorectic activity assessed in a fasting-induced re-feeding model in Sprague-Dawley rat at 0.3 mg/kg, po relative to control; assay type: functional
In short: as §3

T1 sequence (P21554 whole entry): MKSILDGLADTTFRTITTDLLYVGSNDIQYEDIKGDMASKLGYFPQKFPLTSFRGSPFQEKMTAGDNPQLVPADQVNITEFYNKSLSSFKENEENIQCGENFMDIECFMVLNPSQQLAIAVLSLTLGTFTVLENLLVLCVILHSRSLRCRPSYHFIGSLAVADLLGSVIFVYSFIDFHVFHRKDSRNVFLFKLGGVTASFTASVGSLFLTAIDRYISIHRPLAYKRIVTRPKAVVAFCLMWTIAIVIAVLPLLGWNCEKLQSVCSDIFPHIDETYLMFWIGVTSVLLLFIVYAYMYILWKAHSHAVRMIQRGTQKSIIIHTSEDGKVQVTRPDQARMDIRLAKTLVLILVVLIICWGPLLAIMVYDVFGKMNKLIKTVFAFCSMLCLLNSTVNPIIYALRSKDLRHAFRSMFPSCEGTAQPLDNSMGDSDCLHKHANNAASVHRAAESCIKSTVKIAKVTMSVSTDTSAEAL

Question: For O=c1c2nn(-c3ccccc3Cl)c(-c3ccc(Cl)cc3)c2ncn1N1CCCCC1, which Ki (Cannabinoid receptor 1 [1]) is on record?
Answer: 0.012 µM

Question: What about the Ki (Cannabinoid receptor 1 [2]) of the same molecule?
Answer: 0.02 µM

Question: What about the Ki (Cannabinoid receptor 2) of the same molecule?
Answer: > 10 µM

Question: For O=c1c2nc(-c3ccccc3Cl)n(-c3ccc(Cl)cc3)c2ncn1CC(F)(F)F, which Ki (Cannabinoid receptor 1 [1]) is on record?
Answer: 0.001 µM

Question: What about the Ki (Cannabinoid receptor 1 [2]) of the same molecule?
Answer: 0.001 µM

Question: What about the Ki (Cannabinoid receptor 2) of the same molecule?
Answer: > 10 µM

Question: Which Ki (Cannabinoid receptor 2) does the source give for O=c1c2nn(-c3ccccc3Cl)c(-c3ccc(Cl)cc3)c2ncn1CCC(F)(F)F here?
Answer: > 10 µM

Question: For O=c1c2nn(-c3ccccc3Cl)c(-c3ccc(Cl)cc3)c2ncn1CCF, which Ki (Cannabinoid receptor 2) is on record?
Answer: > 10 µM

Question: For CCc1nc2c(-c3ccc(Cl)cc3)n(-c3ccccc3Cl)nc2c(=O)n1CC(F)(F)F, which Ki (Cannabinoid receptor 1 [1]) is on record?
Answer: 0.001 µM

Question: And the Ki (Cannabinoid receptor 1 [2])?
Answer: 0.003 µM

Question: What about the Ki (Cannabinoid receptor 2) of the same molecule?
Answer: > 10 µM

Question: With O=c1c2nn(-c3ccc(Cl)cc3)c(-c3ccccc3Cl)c2ncn1C1CCCCC1 as the molecule, how does the Ki (Cannabinoid receptor 1 [1]) read?
Answer: 0.038 µM

Question: And the Ki (Cannabinoid receptor 2)?
Answer: > 10 µM

Question: With CC(C)c1nc2c(-c3ccc(Cl)cc3)n(-c3ccccc3Cl)nc2c(=O)n1CC(F)(F)F as the molecule, how does the Ki (Cannabinoid receptor 1 [1]) read?
Answer: 0.006 µM

Question: What about the Ki (Cannabinoid receptor 1 [2]) of the same molecule?
Answer: 0.013 µM

Question: And the Ki (Cannabinoid receptor 2)?
Answer: > 10 µM

Question: With CCn1cnc2c(-c3ccc(Cl)cc3)n(-c3ccccc3Cl)nc2c1=O as the molecule, how does the Ki (Cannabinoid receptor 2) read?
Answer: > 10 µM

Question: With Cc1nc2c(-c3ccc(Cl)cc3)n(-c3ccccc3Cl)nc2c(=O)n1CC(F)(F)F as the molecule, how does the clearance [3] read?
Answer: 32 mL/min/kg

Question: And the half-life [4]?
Answer: 39 h

Question: And the Activity (Rattus norvegicus [5])?
Answer: -35%

Question: And the Activity (Rattus norvegicus [6])?
Answer: -59%

Question: What about the Activity (Rattus norvegicus [7]) of the same molecule?
Answer: -42%

Question: What about the Ki (Cannabinoid receptor 2) of the same molecule?
Answer: > 10 µM

Question: What about the Vd [8] of the same molecule?
Answer: 7.7 L/kg

Question: And the Vd [9]?
Answer: 17 L/kg

Question: And the bioavailability [10]?
Answer: 7%

Question: What about the half-life [11] of the same molecule?
Answer: 4.7 h

Question: What about the Activity (Mus musculus) of the same molecule?
Answer: Active

Question: What about the clearance [12] of the same molecule?
Answer: 10 mL/min/kg

Question: With CCCn1cnc2c(-c3ccc(Cl)cc3)n(-c3ccccc3Cl)nc2c1=O as the molecule, how does the Ki (Cannabinoid receptor 2) read?
Answer: > 10 µM

Question: Which Ki (Cannabinoid receptor 2) does the source give for CC(F)(F)Cn1cnc2c(-c3ccc(Cl)cc3)n(-c3ccccc3Cl)nc2c1=O here?
Answer: > 10 µM

Question: Which results are given for O=c1c2nn(-c3ccccc3Cl)c(-c3ccc(Cl)cc3)c2ncn1CC(F)(F)F?
Answer: clearance [3]: 45 mL/min/kg; half-life [4]: 223 h; Activity (Rattus norvegicus [5]): -32%; Activity (Rattus norvegicus [7]): -78%; Ki (Cannabinoid receptor 2): > 10 µM; Activity (Rattus norvegicus [13]): -23%; Vd [8]: 9.2 L/kg; Vd [9]: 10 L/kg; bioavailability [10]: 62%; half-life [11]: 2.6 h; Activity (Mus musculus): Active; clearance [12]: 0.54 mL/min/kg

Question: What does the source list for O=c1c2nn(-c3ccccc3Cl)c(-c3ccc(Cl)cc3)c2ncn1C1CCCCC1?
Answer: Ki (Cannabinoid receptor 1 [1]): 0.02 µM; Ki (Cannabinoid receptor 2): > 10 µM

Question: Which Ki (Cannabinoid receptor 1 [1]) does the source give for CCC(CC)n1cnc2c(-c3ccc(Cl)cc3)n(-c3ccccc3Cl)nc2c1=O here?
Answer: 0.026 µM

Question: For O=c1c2nn(-c3ccccc3Cl)c(-c3ccc(Cl)cc3)c2ncn1Cc1ccccc1, which Ki (Cannabinoid receptor 2) is on record?
Answer: > 10 µM

Question: For O=c1c2nn(-c3ccccc3Cl)c(-c3ccc(Cl)cc3)c2ncn1CC(F)F, which Ki (Cannabinoid receptor 2) is on record?
Answer: > 10 µM

Question: What does the source list for O=c1c2nn(-c3ccc(Cl)cc3)c(-c3ccccc3Cl)c2ncn1CC(F)(F)F?
Answer: Ki (Cannabinoid receptor 1 [1]): 0.028 µM; Ki (Cannabinoid receptor 2): > 10 µM

Question: Which Ki (Cannabinoid receptor 1 [1]) does the source give for O=c1c2nn(-c3ccccc3Cl)c(-c3ccc(Cl)cc3)c2ccn1CC(F)(F)F here?
Answer: 0.001 µM

Question: And the Ki (Cannabinoid receptor 1 [2])?
Answer: 0.001 µM

Question: And the Ki (Cannabinoid receptor 2)?
Answer: > 10 µM

Question: Which Ki (Cannabinoid receptor 1 [1]) does the source give for CC(C)n1cnc2c(-c3ccc(Cl)cc3)n(-c3ccccc3Cl)nc2c1=O here?
Answer: 0.021 µM

Question: Which Ki (Cannabinoid receptor 1 [1]) does the source give for O=c1c2nn(-c3ccccc3Cl)c(-c3ccc(Cl)cc3)c2cnn1CC(F)(F)F here?
Answer: 0.008 µM

Question: And the Ki (Cannabinoid receptor 1 [2])?
Answer: 0.004 µM

Question: And the Ki (Cannabinoid receptor 2)?
Answer: > 10 µM
